ATG4B inh – ATG4B protease inhibitors, primary screen, biochemical, fluorescence, uHTS; AID 504462, 2011; ATG4B cleavage of LC3-PLA2, NBD-HPC fluorescence, 1 h; 0.51% of 340,000 active; inhibition, % at 8.33 µM; Cysteine protease ATG4B (Homo sapiens), Q9Y4P1; in the data active means inhibition above about 40%
LEDGF integ inh – blockers of LEDGF/p75-dependent integrase strand transfer – biochemical, TR-FRET, high throughput, primary screen. AID 743269, 2014. HIV-1 integrase (with human LEDGF/p75). 0.64% of 370,000 active. inhibition, % at 3.7 µM. TR-FRET IN-LEDGF/p75 DNA integration, Eu/Cy5;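 active means inhibition above the screen-wide mean plus 3 SD, cut at about 13% in these data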;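 further: signal is the Cy5 over europium emission ratio at 671 and 618 nm; 0% = plate median of compound wells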
rCAG RNA binder – binders of r(CAG) RNA repeats, primary screen, biochemical, fluorescence; r(CAG) RNA repeat, TO-PRO-1 dye displacement fluorescence; inhibition, % at 3 µM; 1.3% of 370,000 active; AID 651821, 2012;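 active means inhibition above the plate cutoff, the mean of all test compounds on that plate plus 3 SD, cut at about 35% in these data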;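 further: 0% = DMSO alone and 100% = 100 µM mitoxantrone as full dye displacement; higher means more dye released from RNA so lower well fluorescence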
UHRF1 MBD2 ctr – UHRF1 methylated DNA binding inhibitors, primary screen, counter-screen for MBD2 inhibitor project, biochemical, TR-FRET, human UHRF1, single concentration; inhibition, % at 4.4 µM; E3 ubiquitin-protein ligase UHRF1 (Homo sapiens), Q96T88; UHRF1 binding to methylated oligo; 0.75% of 370,000 active;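 further: UHRF1 SRA domain binding a hemimethylated CpG hairpin DNA probe; 0% = median of test compound wells and 100% = reference inhibitor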
CSN deneddyl inh – inhibitors of CSN-mediated cullin deneddylation, primary screen, biochemical, fluorescence polarization, uHTS; COP9 signalosome complex subunit 5 (Homo sapiens), Q92905; Purified CSN, SCF-Nedd8-OG deneddylation; inhibition, % at 12.5 µM; 0.38% of 360,000 active;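 active means pattern-corrected inhibition above about 35%, with an unprinted fluorescence ratio check between 0.5 and 1.5, limit read from the data, passing the limit was not always enough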;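 further: 0% = enzyme with substrate and 100% = substrate without enzyme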
Target sequence (Q92905 whole entry, looked up, one chain of several): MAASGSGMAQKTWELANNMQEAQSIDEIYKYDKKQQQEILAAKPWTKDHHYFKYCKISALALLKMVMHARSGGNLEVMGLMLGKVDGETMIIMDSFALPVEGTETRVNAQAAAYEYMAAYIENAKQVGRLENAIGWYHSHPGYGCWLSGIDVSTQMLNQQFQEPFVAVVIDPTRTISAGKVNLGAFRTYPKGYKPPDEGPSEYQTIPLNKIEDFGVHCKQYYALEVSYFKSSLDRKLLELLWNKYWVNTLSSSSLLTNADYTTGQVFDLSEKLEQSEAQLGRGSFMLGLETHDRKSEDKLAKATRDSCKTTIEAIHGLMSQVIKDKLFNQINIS
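Test system: Human Csn5 produced in HEK293T cells | Compound: 12.5 µM single point | Times: 90 min, room temperature | Signal: Fluorescence polarization readout | Read-out basis: % inhibition of substrate cleavage by Csn5 | Controls: no-enzyme wells high, enzyme-with-substrate wells low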
MBD2 DNA inh – inhibitors of MBD2 binding to methylated DNA, primary screen, biochemical, TR-FRET, DNA-binding domain, human; Methyl-CpG-binding domain protein 2 (Homo sapiens), Q9UBB5; MBD2 binding to methylated oligonucleotide; inhibition, % at 4.4 µM; 0.31% of 370,000 active; AID 686964, 2013; in the data active means inhibition above about 13%
UHRF1 ctr MBD2 – UHRF1 methylated DNA binding inhibitors, counter-screen for MBD2 inhibitor project, biochemical, TR-FRET, human UHRF1. shares compounds with MBD2 DNA inh. UHRF1 binding to methylated oligonucleotide. inhibition, % at 4.4 µM. 25% of 1,000 active. AID 720530, 2013;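 further: UHRF1 SRA domain binding a labeled hemimethylated CpG hairpin DNA; 0% = vehicle only and 100% = reference inhibitor with vehicle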
MBD2 confirm – inhibitors of MBD2 binding to methylated DNA, confirmation, biochemical, TR-FRET, DNA-binding domain, human; shares compounds with MBD2 DNA inh; TR-FRET MBD2-DBD binding to methylated oligonucleotide; 26% of 1,000 active; inhibition, % at 4.4 µM; in the data active means inhibition above about 14%
An asterisk follows results filed as active; nt = no result shown. The list is not random: actives were taken first. Their share in the collection is about 3.1%. Unless noted, no stated cut-off is given here; in the data, active means inhibition above about 21%; inactive means the rest.

SMILES	ATG4B inh	LEDGF integ inh	rCAG RNA binder	UHRF1 MBD2 ctr	CSN deneddyl inh	MBD2 DNA inh	UHRF1 ctr MBD2	MBD2 confirm
C/C(C=NNC(=O)c1cc(-c2ccc(C)c(C)c2)n[nH]1)=C/c1ccco1	nt	-2	20	-1	nt	-2	nt	nt
COc1ccc(OC)c(/C(O)=C/C(=O)C(=O)Nc2ccccc2OC)c1	-12	-1	8	19	3	15*	6	0
Cn1cc(C[C@H](NC(=O)OC(C)(C)C)C(=O)N[C@@H](CO)Cc2ccccc2)c2ccccc21	-7	1	-11	2	-1	26*	7	2
CC[C@H](C)[C@H]1CNC(=O)C(=O)N1CC1CCN(CCc2ccc(Cl)c(Cl)c2)CC1	1	-2	-1	-2	0	-3	nt	nt
Cc1noc(NS(=O)(=O)c2ccc(NC(=O)C(F)(F)F)cc2)c1C	-6	-1	-2	-3	0	-1	nt	nt
CC1=C2NC(N)=[N+](Cc3ccc4c(c3)OCO4)CC2NOC1 (stereo unspecified)	nt	0	nt	2	nt	0	nt	nt
CCOC(=O)C1=C(COC(=O)c2cccnc2Cl)NC(=O)NC1C (stereo unspecified)	-10	6	1	-2	1	19*	2	3
Cc1ccc(S(=O)(=O)N2CCOCC2)cc1NC(=O)Cn1c(=O)ccn(Cc2ccccc2)c1=O	-17	1	6	-3	1	14*	7	1
Cc1ccc(-n2nc3c(c2NC(=O)c2cccs2)CS(=O)(=O)C3)c(C)c1	-8	-1	2	-2	0	15*	6	3
COc1ccc(C(=O)O[C@@H]2CCC[C@@]3(C(=O)N(Cc4ccccc4)c4ccccc43)[C@H]2NC(=O)CCc2ccccc2)cc1OC	nt	0	11	-2	nt	-2	nt	nt
COC(=O)[C@]12C[C@H](CC(=O)N3CCCCC3)C(=O)N(Cc3ccccc3)C1=C[C@H](COCc1ccccc1)O[C@@H]2C	nt	3	0	-2	nt	-7	nt	nt
COC(=O)[C@]12C[C@H](CC(=O)NCCC(C)C)C(=O)N(Cc3ccc(Cl)cc3Cl)C1=C[C@H](COCc1ccccc1)O[C@@H]2C	nt	5	1	-2	nt	-3	nt	nt
CC(C)[C@H](NC(=O)OC(C)(C)C)C(=O)N1CCC(Oc2cccnc2)CC1	nt	6	-2	-1	nt	0	nt	nt
COc1ccc(-c2nnn(CCC(=O)O)n2)cc1	-5	1	1	-1	-2	36*	7	4
CCOc1cc(/C=N/n2cnnc2)ccc1OS(=O)(=O)c1ccc(C)cc1	-20	-6	-2	5	4	14*	7	2
O=C(Cc1coc2cc3c(cc12)CCC3)OCc1cc(=O)n2c(n1)sc1ccccc12	0	6	14	16	11	16*	19	14*
CC(=O)Nc1ccccc1-c1ccc(C)o1	-5	1	1	-2	5	19*	8	2
CN(C)/C=C1\N=C(c2ccc(Cl)cc2Cl)OC1=O	1	2	-8	18	4	16*	7	4
COCCN=C1S/C(=C\c2cc(C)n(-c3ccc(F)cc3F)c2C)C(=O)N1C	nt	-2	nt	2	nt	4	nt	nt
